In ChEMBL document CHEMBL1156012, “Structure-activity relationship and improved hydrolytic stability of pyrazole derivatives that are allosteric inhibitors of West Nile Virus NS2B-NS3 proteinase” (Bioorg Med Chem Lett, 2009):

Tests used:
Genome polyprotein = Genome polyprotein (West Nile virus, UniProt P06935); assay: Inhibition of WNV NS2B-NS3 protease by fluorescence assay
Procedure, shortened: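 Recombinant WNV NS2B-NS3 proteinase (10 nM, active-site titrated against aprotinin) preincubated 60 min at 18 °C with increasing inhibitor concentrations in 10 mM Tris-HCl pH 8.0, 20% glycerol, 0.005% Brij 35. Pyr-RTKR-AMC substrate at 25 μM; initial velocities read continuously at ex 360/em 465 nm. Triplicates; IC50 derived.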

[1] = Aqueous stability assessed as half life at pH 8.0 buffer; assay type: physicochemical
Procedure, shortened: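 Compound held in pH 8 buffer; remaining amount followed over time by LC/MS to give half-life.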

Sequence of Genome polyprotein (P06935 1371-1501 limits assumed): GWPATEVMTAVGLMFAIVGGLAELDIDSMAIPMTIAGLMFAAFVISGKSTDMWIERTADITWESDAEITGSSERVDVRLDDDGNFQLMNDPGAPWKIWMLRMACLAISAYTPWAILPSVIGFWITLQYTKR
Sequence of Genome polyprotein (P06935 1502-2120 limits assumed): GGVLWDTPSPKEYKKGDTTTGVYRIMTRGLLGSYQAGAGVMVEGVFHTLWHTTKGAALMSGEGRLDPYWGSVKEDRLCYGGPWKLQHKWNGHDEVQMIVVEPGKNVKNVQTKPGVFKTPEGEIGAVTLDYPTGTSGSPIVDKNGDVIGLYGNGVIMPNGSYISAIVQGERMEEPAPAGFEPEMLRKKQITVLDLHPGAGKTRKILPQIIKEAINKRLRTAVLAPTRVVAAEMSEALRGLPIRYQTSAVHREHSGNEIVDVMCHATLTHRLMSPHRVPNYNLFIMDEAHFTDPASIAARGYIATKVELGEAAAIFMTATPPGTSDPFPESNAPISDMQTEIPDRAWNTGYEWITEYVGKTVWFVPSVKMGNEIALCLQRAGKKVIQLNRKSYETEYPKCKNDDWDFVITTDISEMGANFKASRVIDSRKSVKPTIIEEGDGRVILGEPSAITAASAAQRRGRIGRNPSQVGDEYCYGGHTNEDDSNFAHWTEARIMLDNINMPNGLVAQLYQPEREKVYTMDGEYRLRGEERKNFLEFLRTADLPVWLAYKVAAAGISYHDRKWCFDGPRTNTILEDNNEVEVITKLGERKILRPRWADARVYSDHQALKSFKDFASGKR

With COc1ccc(S(=O)(=O)n2nc(OC(=O)c3ccc(F)cc3F)cc2N)cc1 the IC50 (Genome polyprotein) was 1.96 µM and the t1/2 [1] was 450 min.

For COc1ccc(S(=O)(=O)n2nc(OC(=O)c3c(F)c(F)c(C)c(F)c3F)cc2N)cc1, the IC50 (Genome polyprotein) was 10.7 µM.

In the case of COc1ccc(S(=O)(=O)n2nc(OC(=O)c3sccc3Cl)cc2N)cc1, the IC50 (Genome polyprotein) is reported as 1.22 µM.

Work on COc1ccc(Cn2nc(C)cc2CC(=O)c2c(F)cccc2F)cc1 yielded an IC50 (Genome polyprotein) of 23.9 µM.

Work on COc1ccc(Cn2nc(C)cc2CC(=O)c2ccccc2F)cc1 yielded an IC50 (Genome polyprotein) of 38.8 µM.

For COc1ccc(Cn2nc(C)cc2CC(O)c2ccccc2)cc1 (stereo not given), the IC50 (Genome polyprotein) was > 100 µM.

COc1ccc(S(=O)(=O)n2nc(OC(=O)c3sccc3C)cc2N)cc1 gave an IC50 (Genome polyprotein) of 5 µM.

Cc1cc(OC(=O)c2c(F)ccc(C)c2F)n(Cc2ccccc2)n1 showed an IC50 (Genome polyprotein) of 9.43 µM.

For Cc1cc(OC(=O)c2c(F)cccc2F)n(Cc2ccccc2)n1, the IC50 (Genome polyprotein) was 8.04 µM.

For COc1ccc(S(=O)(=O)n2nc(OC(=O)c3cc(F)ccc3F)cc2N)cc1, the IC50 (Genome polyprotein) was 4.9 µM.

With COc1ccc(S(=O)(=O)n2nc(OC(=O)c3cccc(C(F)(F)F)c3F)cc2N)cc1 the IC50 (Genome polyprotein) was 45.5 µM.

With Cc1cc(NC(=O)c2ccccc2)n(-c2ccccc2)n1 the IC50 (Genome polyprotein) was 16 µM and the t1/2 [1] was > 5760 min.

In the case of COc1ccc(S(=O)(=O)n2nc(OC(=O)c3ccccc3C)cc2N)cc1, the IC50 (Genome polyprotein) is reported as 3.55 µM.

With COc1ccc(S(=O)(=O)n2nc(OC(=O)c3ccccc3[N+](=O)[O-])cc2N)cc1 the IC50 (Genome polyprotein) was > 100 µM.

COc1ccc(Cn2nc(C)cc2OC(=O)c2c(F)ccc(C)c2F)cc1 showed an IC50 (Genome polyprotein) of 9.26 µM.

Compound COc1ccc(S(=O)(=O)n2nc(OC(=O)c3c(F)ccc(F)c3F)cc2N)cc1 has an IC50 (Genome polyprotein) of 0.97 µM and a t1/2 [1] of 90 min.

Work on COc1ccc(S(=O)(=O)n2nc(OC(=O)c3ccc(F)c(F)c3F)cc2N)cc1 yielded an IC50 (Genome polyprotein) of 11.9 µM.

COc1ccc(Cn2nc(C)cc2/C=C/c2c(F)cccc2F)cc1 gave an IC50 (Genome polyprotein) of 13.8 µM and a t1/2 [1] of 780 min.

COc1ccc(Cn2nc(C)cc2OC(=O)c2ccccc2)cc1 showed an IC50 (Genome polyprotein) of 4.03 µM and a t1/2 [1] of 900 min.

In the case of COc1ccc(Cn2nc(C)cc2CC(O)c2c(F)cccc2F)cc1 (stereo not given), the IC50 (Genome polyprotein) is reported as > 100 µM.

COc1ccc(S(=O)(=O)n2nc(OC(=O)c3c(F)cccc3F)cc2N)cc1 gave an IC50 (Genome polyprotein) of 0.31 µM and a t1/2 [1] of 90 min.

Work on COc1ccc(S(=O)(=O)n2nc(OC(=O)c3c(F)cc(F)cc3F)cc2N)cc1 yielded an IC50 (Genome polyprotein) of 1.83 µM and a t1/2 [1] of 255 min.

With COc1ccc(Cn2nc(C)cc2CC(=O)c2ccccc2)cc1 the IC50 (Genome polyprotein) was > 100 µM.

With COc1ccc(Cn2nc(C)cc2OC(=O)c2c(F)cccc2F)cc1 the IC50 (Genome polyprotein) was 8.71 µM and the t1/2 [1] was 90 min.

For COc1ccc(S(=O)(=O)n2nc(OC(=O)c3c(Cl)cccc3Cl)cc2N)cc1, the IC50 (Genome polyprotein) was > 100 µM and the t1/2 [1] was 300 min.

Work on COc1ccc(S(=O)(=O)n2nc(OC(=O)c3cc(F)c(F)cc3F)cc2N)cc1 yielded an IC50 (Genome polyprotein) of 26.2 µM.

In the case of COc1ccc(S(=O)(=O)n2nc(OC(=O)c3ccccc3OC)cc2N)cc1, the IC50 (Genome polyprotein) is reported as > 100 µM.

With COc1ccc(S(=O)(=O)n2nc(C)cc2NC(=O)c2ccccc2)cc1 the IC50 (Genome polyprotein) was 9.2 µM and the t1/2 [1] was 75 min.

For COc1ccc(S(=O)(=O)n2nc(OC(=O)c3c(F)ccc(C)c3F)cc2N)cc1, the IC50 (Genome polyprotein) was 4.28 µM and the t1/2 [1] was 150 min.
